Experimental data published in the EternaBench riboswitch data.

Tested on: MS2 coat protein
Assay: apparent Kd, MS2 coat protein; higher = weaker binding; RNA-MaP array; FMN 200 µM where present
Outline: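 Two titrations, one without ligand and one with constant ligand, were run with SNAP-549-labelled MS2 coat protein from 0.7 or 1.5 nM, doubling to 3 µM. The targets were designs transcribed by stalled E. coli RNA polymerase on Illumina sequencing-chip clusters, in 100 mM Tris-HCl pH 7.5, 80 mM KCl, 4 mM MgCl2, BSA, DTT, yeast tRNA and Tween-20. The apparent Kd is the median of filtered per-cluster binding-curve fits, with green signal normalised to red-channel RNA signal and control-cluster median Fmax.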

[1] = designed as: OFF switch for flavin mononucleotide, no ligand
[2] = ligand present: flavin mononucleotide, designed as: OFF switch for flavin mononucleotide
[3] = designed as: ON switch for flavin mononucleotide, no ligand
[4] = ligand present: flavin mononucleotide, designed as: ON switch for flavin mononucleotide

| Sequence | apparent Kd [1] [µM] | apparent Kd [2] [µM] | apparent Kd [3] [µM] | apparent Kd [4] [µM] |
| --- | --- | --- | --- | --- |
| AGUCGGAGCAGAGGAUAUACAUGAGGAUCACCCAUGUAAUAAAUCCAAGCCUGGAAACAGGCAAUGUAGAAGGCUGCUCCGACA | 0.0168 | 0.0788 | – | – |
| AGUCGGAGCAGAGGAUAUAUACAUGAGGAUCACCCAUGUAAAUGAAUGAGCUGGAAACAGCAUGUAUAGAAGGCUGCUCCGACA | 0.113 | 0.303 | – | – |
| AGUCGGAGCAGAGGAUAUUACAUGAGGAUCACCCAUGUAUAAAAUGGAAGCUGGAAACAGCAAUGUAAGAAGGCUGCUCCGACA | 0.064 | 0.296 | – | – |
| AGUGCCUCGAGAGGAUAUAACAUGAGGAUCACCCAUGUAACAGAGGUGGAAACACCUCUGAAAUGUUAGAAGGCUCGAGGCACA | 0.0407 | 0.0532 | – | – |
| AGUGUCAUCCAGAAGGAGAUGGACAUGAGGAUCACCCAUGUUCCAUGAUCUAGGAUAUGGAUGAUACAGCUACGUUUCGUAGCA | – | – | 0.00461 | 0.00473 |
| AGUGUCAUCGAGAAGGCCCUGACAUGAGGAUCACCCAUGUUGUUACAUGGGAGGAUAUCGAUGAUACAGCUACGUUUCGUAGCA | – | – | 0.0128 | 0.00505 |
| AGUGUCAUCGAGAAGGCCUCAACAUGAGGAUCACCCAUGUUGUUACAUGGGAGGAUAUCGAUGAUACAGCUACGUUUCGUAGCA | – | – | 1.01 | 0.137 |
| AGUGUGUGGCAGGAUAUUCUGUUGGUUCGGGCAGAAGAAGGGUCUACAUGAGGAUCACCCAUGUAAGCGGUUGA | 0.205 | 0.486 | – | – |
| AGUUAGAUAGCGAUAUGAUCGAGAGAUCAUGUCGCUAAAUUUAGAAGGACAUGAGGAUCACCCAUGUAGGAUAUGGGAGUAGAA | – | – | 0.143 | 0.0593 |
| AGUUCCUCCGCAGGAUAUGUGCUCUUUAUCACAUGAGGAUCACCCAUGUCAGCCGAAACGGCGAGACAGAAGGGUGGUGGUGCC | – | – | 0.213 | 0.169 |
| AGUUGACGAGAAGGAUAUCCGAACCUUUAAAGAGGAGAAGGUCUAUCAACAUGAGGAUCACCCAUGUACAUCGCUCGGGUGUCC | 0.0822 | 0.306 | – | – |
| AGUUGUAAACAGAACAUGAGGAUCACCCAUGUGCUCUCGUGUAAGGAUAUACAUUCGUAUGGAAAGUAGAAGGUACUAAUUAUG | – | – | 0.0784 | 0.0787 |
| AUAAGCUCGUCAGGAUAUACGUCACUGCUUCGGCAGUGAGGUAAGAUCACAUGAGGAUCACCCAUGUAGAAGGGACGAGCUUAU | 0.00565 | 0.0144 | – | – |
| AUAAGUCGAGGAUAUACAAAAUGCUAGCGAAAGCUAGCAUAACAUGAGGAUCACCCAUGUAGAAGGCGACAAUA | 0.0245 | 0.0261 | – | – |
| AUAAUUUUAUAAUUCUAUAUAUUCAGAAGGCAUAACAUGAGGAUCACCCAUGUAAAUUAAUGUUAUGAGGAUAUGAUUCGGUUA | 0.0139 | 0.0673 | – | – |
| AUAAUUUUAUAUAUCUUAUUUAUCAGAAGGCAUAACAUGAGGAUCACCCAUGUAUAUUAUAGUUAUGAGGAUAUGAUUUAGUUA | 0.00804 | 0.00885 | – | – |
| AUAAUUUUAUUUUUCUAUUAUAUCAGAAGGCAUUACAUGAGGAUCACCCAUGUUUUGGAUAGUAAUGAGGAUAUGAUAUGGUUA | 0.0111 | 0.0283 | – | – |
| AUACAUGAGGAUCACCCAUGUAAUUAAUUAAUUAAUAAGAUCUAGGAUAUCAGCUCGUUUAGAGCUGAGAAGGAGAUCACAUGU | – | – | 0.0234 | 0.0131 |
| AUACAUGAGGAUCACCCAUGUUACUGGGUCUAUAUAGAACGUAGAAGGAUGUAUUUAAGAAUAACAUAGGAUAUACUUUAUAGU | 0.0604 | 0.0382 | – | – |
| AUACCACGAGGAUAUCGUCUAUAAUACAUGAGGAUCACCCAUGUUAUAUCUGUAAUGUUUCGAGAAGGCGUGUUUU | 0.0175 | 0.0142 | – | – |
| AUACUCAUGUAAGGAUAUGCAGCCGUUUCGGCUGCAGAAGGUACUAUAAUACAUGAGGAUCACCCAUGUCUUUUUAAUUUAGAC | – | – | 0.153 | 0.0399 |
| AUACUGAGCGUAAAUUACCUGAACAUGAGGAUCACCCAUGUGGAGGAUAUUGACCUAGCAAAGCUCGAGAAGGCCACUGGGAUG | 0.0323 | 0.0187 | – | – |
| AUAGCUCUCUAGAAGGACCAAGCAGUAUACCAUCAGGUAUAUACGCUAGGUAGGAUAUGGGACAUGAGGAUCACCCAUGUGUAG | – | – | 0.0539 | 0.0339 |
| AUAGCUCUCUAGAAGGUCCAACCAGUAUUCCAUCAGGUAAAUACGGUAGGGAGGAUAUGGGACAUGAGGAUCACCCAUGUGUAG | – | – | 0.0422 | 0.0252 |
| AUAGGCCUAGGAUAUACAUGAGGAUCACCCAUGUUAACACUUCAAUCAAGUUAAUAUUGUAGAAGGAGGAAUAA | 0.0304 | 0.0295 | – | – |
| AUAGUAGAAGUGAGGAUAUCGUAGAUUUUAGGAAACGAGAAGGCACAUGAGGAUCACCCAUGUAAGAUGGAGGU | 0.28 | 0.298 | – | – |
| AUAGUGCCCGAGAAGGACGUACCACAUGUUGAUCACCGAUAUAAGGAACGUAGGAUAUUGGACAUGAGGAUCACCCAUGUGGAU | – | – | 0.0875 | 0.162 |

| Sequence | apparent Kd [1] [µM] | apparent Kd [2] [µM] | apparent Kd [3] [µM] | apparent Kd [4] [µM] |
| --- | --- | --- | --- | --- |
| AUAUAACAUGAGGAUCACCCAUGUCAGGAUAUCGAACCCAACACAACCAAAAUGUCGGCGAGAAGGGACAAAAA | 0.0354 | 0.0327 | – | – |
| AUAUAACAUGAGGAUCACCCAUGUCUCUAAAGUCGAGGAUAUGGGCAGGUUAUAUCCGAACCAGAAGGCGGGUUAU | – | – | 0.315 | 0.717 |
| AUAUCACAUGAGGAUCACCCAUGUCAGGAUAUGAUACUAUGUACUUCGGUACAUAGUAUCAGAAGGGAUAUGAA | 0.0415 | 0.0699 | – | – |
| AUAUCUAUGUAAGGAUAUAGAUGGUAUACGCCUCCGACAUGAGGAUCACCCAUGUUAUAUUUUGUCUAGAAGGUACAUUGUCGG | – | – | 0.383 | 0.305 |
| AUAUCUCCCUAGAAGGUGGAACGACAAUUGCAUCACGUAGUUGGCGAUCCAAGGAUAUGGGACAUGAGGAUCACCCAUGUGGAU | – | – | 0.0164 | 0.00881 |
| AUAUGAAAGAUAGGAUAUACUGAGGUUGAAUGGGUAGAAGGAUCGAUAGUGAAGAAUACAUGAGGAUCACCCAUGUUGUGGAUU | – | – | 0.556 | 0.209 |
| AUAUGAGAAGCAGGAUAUGUGAAAAAAAAACAUACAGAAGGGUUUAUGGGACAACAUGAGGAUCACCCAUGUUCUCUGUGAUGA | – | – | 0.0652 | 0.071 |
| AUAUGAUAGAUAGGAUAUACAGUGGUUUUAUAAGUAGAAGGAUCAAAUGGGAAUUAUACAUGAGGAUCACCCAUGUUUUUGGAU | – | – | 0.0586 | 0.0404 |
| AUAUGAUAGAUAGGAUAUACUAUGGUUGAAGAAGUAGAAGGAUCAAUAGGGAAAUGUACAUGAGGAUCACCCAUGUUAUGGAUU | – | – | 0.0297 | 0.0269 |
| AUAUGAUAGAUAGGAUAUACUGAGGUUGAAUGGGUAGAAGGAUCGAUAGGGAAGACUACAUGAGGAUCACCCAUGUUGUGGAUU | – | – | 0.0884 | 0.0527 |
| AUAUUUAAUGAGGAUAUCGUUGCGGGUACGUAGCGAGAAGGCAUUACAUGAGGAUCACCCAUGUAGUGUGGGUU | 0.0213 | 0.0683 | – | – |
| AUAUUUAUUUAGAAGGACAUGAGGAUCACCCAUGUCGCUGGGCGCGGGAAACCGUGCGCGGCCAUGUAGGAUAUAGGUAGAUAU | 0.0144 | 0.0124 | – | – |
| AUAUUUGUGUAGAAGGUACGUGAUUAGUCAAAGUAAGGAUAUACUGACAUGAGGAUCACCCAUGUUUAAAUAGUUAAAUGUUCU | – | – | 0.0109 | 0.00801 |
| AUCAGCACGUGAGGAUAUGCGUCACUGCGUCAGCAGUGCGGUAAGAUCACAUGAGGAUCACCCAUGUAGAAGGCACGAGCUGAU | 0.0214 | 0.0498 | – | – |
| AUCAGCUCGGCAGGAUAUACAUCACUGCUUCGGCAGUGUAUUAAGAUCACAUGAGGAUCACCCAUGUAGAAGGGCCGAGCUGAU | 0.0341 | 0.389 | – | – |
| AUCAGCUCGUCAGGAUAUACAUCACUGCUUCGGCAGUGUAUUAAGAUUACAUGAGGAUCACCCAUGUAGAAGGGACGAGCUGAU | 0.0173 | 0.0208 | – | – |
| AUCAGCUCGUCAGGAUAUACGUCACUGAGUCAGCAGUGUGGUAAGAUCACAUGAGGAUCACCCAUGUAGAAGGGACGAGCUGAU | 0.0163 | 0.241 | – | – |
| AUCAGCUCGUCAGGAUAUACGUCACUGCGUCAGAAGUGUGGUAAGAUCACAUGAGGAUCACCCAUGUAGAAGGGACGAGCUGAU | 0.0234 | 0.253 | – | – |
| AUCAGCUCGUCAGGAUAUACGUCACUGCGUCAGCAGUGUGGUAAGAUCACAUGAGGAUCACCCAUGUAGAAGGGACGAACUGAU | 0.0136 | 0.292 | – | – |
| AUCAGCUCGUCAGGAUAUACGUCACUGCGUCAGCAGUGUUGUAAGAUCACAUGAGGAUCACCCAUGUAGAAGGGACGAGCUGAU | 0.00591 | 0.0102 | – | – |
| AUCAGCUCGUCAGGAUAUACGUCACUGCGUCCGCAGUGUGGUAAGAUCACAUGAGGAUCACCCAUGUAGAAGGGACGAGCUGAU | 0.0138 | 0.264 | – | – |
| AUCAGCUCGUCAGGAUAUACGUCACUGCUUCAGCAGUGUGGUAAGAUCACAUGAGGAUCACCCAUGUAGAAGGGACGAGCUGAU | 0.0141 | 0.268 | – | – |
| AUCAGCUCGUCAGGAUAUACGUCACUGCUUCGGCAGUGUGGUAAGAUCACAUGAGGAUCACCCAUGUAGAAGGGACGAGCUGAU | 0.0384 | 0.754 | – | – |
| AUCAGCUGGUCAGGAUAUACGUCACUGCGUCAGCAGUGUGGUAAGAUCACAUGAGGAUCACCCAUGUAGAAGGGACGAGCUGAU | 0.0145 | 0.286 | – | – |
| AUCAUGUAAGGAUAUCUUAUAUGGAUCUUCGGAUCAAGUUAAGAGAAGGUACAUGAGGAUCACCCAUGUAUAAC | 0.0232 | 0.0358 | – | – |
| AUCCGGCGUGUAGGAUAUGGAUCCGAUUAGGAUCCAGAAGGACAUGAGGAUCACCCAUGUACAUGUAAACAGUCAUCACCGGAC | 0.0115 | 0.136 | – | – |
| AUCCUGCGAGGAUAUACAUAAUUUUUUUCAUUUUGUUUCGAACAUGAGGAUCACCCAUGUAGAAGGUGCUACAC | 0.0321 | 0.029 | – | – |
